How the values were obtained:
BTK = conditions: read-out: IC50 BTK; as previously reported; cited from earlier work
[1] = system: kinases containing a conserved cysteine residue that aligns with the Cys481 in BTK; conditions: cited from earlier work
[2] = system: BCR signaling (CD69 expression); format: in vivo, C57BL/6 mice; conditions: for effective dose (CD69 expression): oral gavage 0.1 to 30mg/kg, splenocytes 3 hours after dose, anti-IgM 18 h
Outline: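 Female C57BL/6 mice (5/group/dose) were gavaged with vehicle or test compound at 0.1–30mg/kg. Splenocytes were taken 3 hours later and stimulated with goat anti-mouse IgM at 10μg/mL for 18 hours (37°C, 5% CO2). After Fc blocking, cells were stained for CD19 and CD69, with 7-AAD to exclude dead cells. CD69 on >5,000 gated CD19+ cells per sample was measured by flow cytometry.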

phospho-ERK(T202/Y204) = experiment: NSG primary CLL xenograft model, pERK in CLL cells from spleen; format: in vivo, NSG mice; conditions: drinking water 0.3 or 0.16mg/mL, three weeks
Outline: (§1)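 Human CLL patient MNCs were Ficoll-isolated and viably frozen. They were transferred at 1 × 10^8 cells/mouse into busulfan-primed NSG mice. Drinking-water dosing (0.3 or 0.16mg/mL; 0.06mg/mL in select experiments) started day −1, with vehicle controls. After 3 weeks, splenocytes were sieved, ACK-lysed, fixed (4% paraformaldehyde), permeabilised (90% methanol) and stained for pPLCγ2(Y759), pERK(T202/Y204) or Ki-67 against isotype controls. Mice were averaged per patient and compared by paired t-test.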

human CLL cells [3] = experiment: NSG primary CLL xenograft model, circulating CLL cell count per μL blood; format: in vivo, NSG mice; conditions: drinking water, three weeks, whole blood
Outline: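 Whole blood came from CLL-engrafted NSG mice after 3 weeks of treated or vehicle drinking water started at busulfan priming (day −1). Absolute human CLL cells (CD45+/CD19+/CD5+) per μL were counted by flow cytometry with counting beads. Values are averages of 2–5 mice per donor patient, compared by paired t-test.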

[4] = system: BCR stimulation by anti-IgM (CD69) in CLL patient MNCs; format: cell-based, human; conditions: 1μM pretreatment 3 hours, anti-IgM 18 h
TEC = conditions: read-out: concentration inhibiting TEC; biochemical kinase assays; cited from earlier work
phospho-S6(S235/236) [5] = format: in vivo, C57BL/6 mice; conditions: 0.16mg/mL drinking water, one or four weeks, ex vivo anti-IgM
Outline: (§2)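 C57BL/6 recipients received 1 × 10^7 Eμ-TCL1 leukemic cells. Drinking water with 0.16mg/mL test compound or vehicle began once blood CD5+/CD19+ cells reached ≥10%. After 1 or 4 weeks, splenocytes were stimulated ex vivo with anti-IgM. Cells were stained for B220, CD3, pPLCγ2(Y1217) (n=7/group) or pS6(S235/236) (n=14/group). Median fluorescence was read in B220+CD3− cells as % change versus vehicle, by normalised unpaired t-test.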

phospho-PLCγ2(Y759) = experiment: NSG primary CLL xenograft model, pPLCγ2 in CLL cells from spleen; format: in vivo, NSG mice; conditions: drinking water 0.3 or 0.16mg/mL, three weeks
Outline: as §1

phospho-BTK(Y223) [6] = format: in vivo, C57BL/6 mice; conditions: 0.16mg/mL drinking water, one or four weeks, ex vivo anti-IgM
murine BTK = murine BTK (Mus musculus, UniProt P35991); experiment: BTK occupancy probe ELISA, TCL1 adoptive transfer model splenocytes; format: in vivo; conditions: 0.16mg/mL drinking water, one or four weeks
ERBB4 = conditions: read-out: concentration inhibiting ERBB4; biochemical kinase assays; cited from earlier work
phospho-p65(S529) = experiment: in vitro phospho-flow in CLL patient MNCs, phospho-NF-κB p65; format: cell-based, human; conditions: 1μM, one hour
Outline: (§3)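 Primary CLL patient MNCs (n=5 patients) were treated in culture with or without 1μM test compound for 1 hour. Cells were fixed in 4% paraformaldehyde, permeabilised in 90% methanol and stained for phospho-PLCγ2(Y759), phospho-S6(S235/236) or phospho-p65(S529) with isotype controls. Flow cytometry gave the percent of CLL cells positive for each readout.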

human CLL cells [7] = experiment: NSG primary CLL xenograft model, CLL cell proliferation; format: in vivo, NSG mice; conditions: drinking water, three weeks, spleen
Outline: as §1

phospho-S6(S235/236) [8] = experiment: in vitro phospho-flow in CLL patient MNCs, phospho-S6; format: cell-based, human; conditions: 1μM, one hour
Outline: as §3

ITK = target: T1, ITK (Homo sapiens, UniProt Q08881); experiment: DiscoverRx KINOMEscan competition binding assay, ITK; conditions: 1μM compound
T1 sequence (Q08881 1-620): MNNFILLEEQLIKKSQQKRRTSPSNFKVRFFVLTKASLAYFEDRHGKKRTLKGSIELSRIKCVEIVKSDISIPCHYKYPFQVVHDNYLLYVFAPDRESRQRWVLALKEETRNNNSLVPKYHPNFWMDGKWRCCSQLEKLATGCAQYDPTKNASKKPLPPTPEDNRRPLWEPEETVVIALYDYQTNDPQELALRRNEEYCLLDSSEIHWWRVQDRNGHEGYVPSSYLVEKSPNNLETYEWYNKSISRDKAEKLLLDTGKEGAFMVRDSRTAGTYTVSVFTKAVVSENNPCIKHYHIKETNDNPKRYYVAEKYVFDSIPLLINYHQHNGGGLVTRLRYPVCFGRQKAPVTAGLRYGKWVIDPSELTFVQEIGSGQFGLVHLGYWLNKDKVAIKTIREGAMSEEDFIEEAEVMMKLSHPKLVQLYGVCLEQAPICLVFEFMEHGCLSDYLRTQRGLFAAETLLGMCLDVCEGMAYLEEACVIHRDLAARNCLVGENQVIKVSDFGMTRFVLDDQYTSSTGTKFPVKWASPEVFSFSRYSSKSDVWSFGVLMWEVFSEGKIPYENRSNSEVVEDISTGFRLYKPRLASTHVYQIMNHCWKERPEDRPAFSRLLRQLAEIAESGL

phospho-BTK(Y223) [9] = experiment: in vitro phospho-flow in CLL patient MNCs, phospho-BTK; format: cell-based, human; conditions: 1μM, one hour
[10] = system: 395 wild-type human kinases; experiment: DiscoverRx KINOMEscan ATP site dependent competition binding assay, kinase panel; conditions: 1μM compound
phospho-PLCγ2(Y1217) = format: in vivo, C57BL/6 mice; conditions: 0.16mg/mL drinking water, one or four weeks, ex vivo anti-IgM
Outline: as §2

human CLL cells [11] = experiment: NSG primary CLL xenograft model, tumor burden in the spleen; format: in vivo, NSG mice; conditions: drinking water, three weeks
Outline: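 Spleen tumour burden in NSG mice engrafted with 1 × 10^8 primary CLL MNCs after busulfan priming. Mice got treated or vehicle drinking water from day −1 for 3 weeks. Homogenised, sieved, ACK-lysed splenocytes were surface-stained (CD45, CD19, CD3, CD5) and analysed by flow cytometry. Burden is the percentage of CLL cells among human CD45+ cells. Per-patient averages were compared by paired t-test.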

Sequence of murine BTK (P35991 whole entry): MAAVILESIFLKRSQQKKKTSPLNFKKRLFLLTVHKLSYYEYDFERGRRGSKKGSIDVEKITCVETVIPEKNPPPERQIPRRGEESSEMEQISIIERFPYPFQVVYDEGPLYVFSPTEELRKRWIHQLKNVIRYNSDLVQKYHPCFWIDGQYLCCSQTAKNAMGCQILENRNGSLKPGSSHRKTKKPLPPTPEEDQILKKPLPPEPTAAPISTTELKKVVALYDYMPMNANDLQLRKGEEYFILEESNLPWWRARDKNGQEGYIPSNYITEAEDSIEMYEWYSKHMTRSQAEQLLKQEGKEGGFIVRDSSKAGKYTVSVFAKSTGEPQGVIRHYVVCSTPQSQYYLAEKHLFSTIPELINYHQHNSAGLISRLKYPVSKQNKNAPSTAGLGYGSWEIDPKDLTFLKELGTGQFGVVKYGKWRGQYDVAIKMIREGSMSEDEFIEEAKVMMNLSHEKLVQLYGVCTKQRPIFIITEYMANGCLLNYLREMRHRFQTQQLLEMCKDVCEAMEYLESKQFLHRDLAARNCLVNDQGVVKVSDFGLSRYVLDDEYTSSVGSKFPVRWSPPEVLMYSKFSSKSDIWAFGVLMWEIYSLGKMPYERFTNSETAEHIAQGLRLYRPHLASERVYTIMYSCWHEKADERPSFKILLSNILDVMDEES

For `C=CC(=O)N1CCC[C@@H](n2nc(-c3ccc(Oc4ccccc4)cc3)c3c(N)ncnc32)C1` [ibrutinib, reference compound], the IC50 (BTK) is given as 1.5 nM, the “IC50 values for all ten kinases with the conserved cysteine” value [1] is given as “low nanomolar range” and the “effective dose (CD69 expression)” value [2] is given as 2.9 mg/kg.
In the case of `CC#CC(=O)N1CCC[C@H]1c1nc(-c2ccc(C(=O)Nc3ccccn3)cc2)c2c(N)nccn12` [acalabrutinib, Acalabrutinib], the “median change in phosphorylation of ERK vs vehicle” value (phospho-ERK(T202/Y204)) is reported as −79%, the “median change in CLL cells per μL of blood vs vehicle” value (human CLL cells [3]) is reported as “+0.76%” and the “prevention of BCR stimulation by anti-IgM (CD69)” value [4] is reported as “significantly prevented BCR stimulation”. The IC50 (TEC) was […], the IC50 (BTK) was 5.1 nM and the “median change in pS6 induction vs vehicle” value (phospho-S6(S235/236) [5]) was −35%. For the same compound, the “median change in phosphorylation of PLCγ2 vs vehicle” value (phospho-PLCγ2(Y759)) was −68%, the “median change in auto-phosphorylation of BTK vs vehicle” value (phospho-BTK(Y223) [6]) was −31% and the “effective dose (CD69 expression)” value [2] was 1.3 mg/kg. The “inhibition of BCR signaling (CD69 expression) compared with ibrutinib” value ([2]; oral, 1mg/kg and 3mg/kg) was “significantly more than ibrutinib”, the “drug occupancy of murine BTK” value (murine BTK) was ≥ 90% and the IC50 (ERBB4) was < 100 nM. For the same compound, the “median change in phosphorylation of NF-κB (p65)” value (phospho-p65(S529)) was −26%, the “median change in Ki67 (CLL cell proliferation) vs vehicle” value (human CLL cells [7]) was −50% and the “median change in phosphorylation of S6” value (phospho-S6(S235/236) [8]) was −20%. The “inhibition of ITK” value (ITK) was “not significantly inhibited”, the “median change in MFI of pBTK (autophosphorylation site)” value (phospho-BTK(Y223) [9]) was −15% and the “binding across kinase panel” value [10] was “Minimal binding outside of BTK”. For the same compound, the “median change in phosphorylation of PLCγ2 vs vehicle” value (phospho-PLCγ2(Y1217)) was −22% and the “median change in human CLL cells in the murine spleen (tumor burden) vs vehicle” value (human CLL cells [11]) was −33%.

Reference: publication PMC5548968 (Clinical cancer research : an official journal of the …, 2016)
